SENP8 block-1: inhibitors of human SENP8 protease | inhibition, % at 10 µM | purified SENP8, Z-RLRGG-aminoluciferin cleavage, luminescence | AID 2540 | Q96LD8 | 330,000 tested, 1.2% active; in the data active = inhibition above about 50%
Target sequence (Q96LD8 whole entry, looked up): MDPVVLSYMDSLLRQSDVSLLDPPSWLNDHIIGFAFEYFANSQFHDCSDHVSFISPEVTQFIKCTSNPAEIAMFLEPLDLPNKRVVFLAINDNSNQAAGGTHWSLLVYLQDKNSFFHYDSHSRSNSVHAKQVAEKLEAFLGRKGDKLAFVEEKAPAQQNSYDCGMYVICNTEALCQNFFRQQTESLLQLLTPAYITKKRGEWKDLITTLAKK
SENP1 inh: inhibitors of human SENP1 SUMO protease catalytic domain; recombinant SENP1 catalytic domain, CyPet-SUMO1-YPet FRET cleavage; inhibition, % at 10 µM; 360,000 tested, 0.21% active;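 active = inhibition at least 30% at 10 µM, raw YFP signal under a set limit, fluorescence ratio 0.5 to 1.5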;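 also: 0% = enzyme with DMSO and 100% = no enzyme wells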
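Compound: 10 µM single point, 0.5% DMSO; Test system: hSENP1 catalytic domain, recombinant; Timing: 50 min reaction at room temperature; Technique: FRET, CFP and YFP emission; Control set: no-enzyme wells low, DMSO-plus-enzyme wells high control.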
SENP7 inh: blocks the human protease SENP7. AID 434973. 330,000 tested, 1.5% active. recombinant SENP7, Z-RLRGG-aminoluciferin luminescence, 40 min. Q9BQF6. inhibition, % at 5 µM;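 active = inhibition above about 50% at the single test dose, limit read from the data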;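 also: plate controls were DMSO with enzyme for no effect and no enzyme buffer wells for full effect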
Target sequence (Q9BQF6 706-1050 limits assumed): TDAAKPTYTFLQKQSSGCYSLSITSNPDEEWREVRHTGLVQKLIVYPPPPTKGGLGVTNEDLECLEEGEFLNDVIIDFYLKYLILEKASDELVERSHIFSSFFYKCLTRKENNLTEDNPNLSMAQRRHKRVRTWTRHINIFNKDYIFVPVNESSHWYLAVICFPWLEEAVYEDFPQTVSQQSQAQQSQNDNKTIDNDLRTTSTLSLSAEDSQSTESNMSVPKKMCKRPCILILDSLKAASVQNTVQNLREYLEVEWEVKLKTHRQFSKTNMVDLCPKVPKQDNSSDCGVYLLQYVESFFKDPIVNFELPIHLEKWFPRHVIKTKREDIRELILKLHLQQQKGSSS
SENP6 block: blocks the human protease SENP6; 330,000 tested, 1.8% active; inhibition, % at 10 µM; Recombinant SENP6 catalytic domain, aminoluciferin luminescence; Q9GZR1;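 active = inhibition above about 50% at the single tested dose, limit read from the data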;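 also: plate controls were DMSO wells with enzyme for no effect and DMSO wells lacking enzyme for full effect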
NRP1-CendR mod: alters CendR peptide binding to human NRP-1; O14786; FAM-RPARPAR peptide binding to NRP-1, fluorescence polarization; inhibition, % at 25 µM; 360,000 tested, 0.85% active; AID 602438;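 active = inhibition or corrected inhibition above about 18%, plus a signal ratio from 0.5 to 1.5, limit read from the data, passing the limit was not always enough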
SENP8 block-2: blocks human SENP8 cleavage of Nedd8 substrate; recombinant SENP8, Nedd8 substrate fluorescence; inhibition, % at 20 µM; 360,000 tested, 0.64% active; in the data active = inhibition mostly above about 40%, no sharp cut-off; inactive = mostly below about 27%
* marks the source's active call; other numbers are inactive results; nt = no result shown. Compounds with a hit are over-represented: about 3.3% of the library has one in this group of screens.

SMILES | SENP8 block-1 | SENP1 inh | SENP7 inh | SENP6 block | NRP1-CendR mod | SENP8 block-2
CCn1c(=O)c(C(=O)NCCNCCO)c(O)c2ccccc21 | -2 | 0 | -2 | -18 | 37* | -17
O=c1oc(-c2ccc([N+](=O)[O-])cc2)nc2ccc(O)cc12 | 95* | 5 | 100* | 95* | 11 | 7
COc1ccc(C(=O)NCC(=O)OCc2c(Cl)cccc2Cl)cc1OC | -1 | 1 | 1 | 5 | -2 | 15
N#Cc1ccccc1Sc1ccccc1C(=O)Nc1ccc2ccccc2c1 | 6 | 0 | 4 | 13 | 1 | 1
CC(OC(=O)C1=COCCO1)C(=O)NC1CCCC(C)C1C (stereo unspecified) | nt | 2 | nt | nt | -1 | 18
COC(=O)C1=CN(c2ccc(Oc3ccccc3)cc2)C(N)=C(C#N)C1c1ccc(-c2ccccc2)cc1 (stereo unspecified) | nt | -15 | nt | nt | -14 | -338
CCC1CCCCN1C(=S)Nc1ccc(OC(F)F)cc1 (stereo unspecified) | -8 | -1 | -5 | -6 | 27* | 14
O=C(O)c1ccc(COc2ccc3c(c2)CCC3)cc1 | 84* | -1 | 51* | 95* | -2 | 10
O=c1ccsn1Cc1ccccc1 | -4 | 2 | -5 | -1 | 28* | 11
C/C=C/c1ccc(OCCn2nnc3ccccc32)c(OC)c1 | -5 | -1 | -4 | -7 | 2 | 10
COc1ccccc1N1CCN(C2CCCN(C(=O)CN3CCCCC3=O)C2)CC1 (stereo unspecified) | -12 | 3 | -9 | -7 | 20* | 8
Cc1cc2nn(-c3ccc(F)cc3)nc2cc1N | 70* | -30 | 6 | 76* | -1 | -335
c1ccc(COc2ncnc3c2ncn3CCCNC2CCN(Cc3ccccc3)CC2)cc1 | nt | 0 | nt | nt | -7 | -4
Cc1ccc(C(=O)N2C(=O)c3cccc(N)c3C2=O)o1 | -2 | -36 | 4 | 82* | 13 | -108
CCc1ccc(C(O)c2ncc(-c3ccc(Cl)cc3)[nH]2)cc1 (stereo unspecified) | nt | 1 | nt | nt | -2 | 18
O=c1c2cc(Cl)ccc2nc(-c2ccccc2)n1O | 6 | 1 | -8 | 6 | 12 | -20
Cc1ccccc1NC(=S)N1CCCC(c2nc3ccccc3[nH]2)C1 (stereo unspecified) | -3 | 0 | 5 | -10 | 23* | 7
Cn1c(CC(O)c2nc3ccccc3n2C)nc2ccccc21 (stereo unspecified) | nt | -9 | nt | nt | -6 | -326
CCOC(=O)C1CCN(S(=O)(=O)c2ccc3c(c2)CCN3C(=O)C2CCC2)CC1 | -6 | -1 | 0 | 3 | 22* | 9
Cn1cnc2ncnn2c1=S | nt | 3 | nt | nt | -11 | -5
O=C(COC(=O)C1CC(=O)N(Cc2ccccc2)C1)Nc1ccccc1F (stereo unspecified) | -6 | -1 | 1 | -33 | 26* | 13
CC(=O)N(C1=C(N)C(=O)c2ccccc2C1=O)c1ccccc1 | 24 | 2 | 19 | 26 | 9 | 62*
CCOC(=O)C1=C[C@@H](c2ccccc2)N(S(=O)(=O)c2ccc(C)cc2)[C@H]1c1ccc(F)cc1 | nt | 0 | nt | nt | -2 | 13
CC(=O)OCCCNc1cc(Sc2ccc(Cl)cc2)c2nonc2c1[N+](=O)[O-] | nt | -14 | nt | nt | -11 | 17
O=C(NNC(=O)c1cc(S(=O)(=O)N2CCOCC2)c(Cl)cc1Cl)c1ccccc1F | 6 | 0 | -14 | -15 | 17* | -13
SMILES | SENP8 block-1 | SENP1 inh | SENP7 inh | SENP6 block | NRP1-CendR mod | SENP8 block-2
COC(=O)C1=C(C)N=c2s/c(=C/c3ccoc3)c(=O)n2C1c1ccccc1 (stereo unspecified) | 2 | 2 | 3 | 0 | -225 | 3
Cc1ccc(C(=O)Nc2nnc([C@H]3C[C@H](O)[C@@H](CO)O3)s2)cc1 | nt | 2 | nt | nt | 30* | 13
CCC(C(=O)NC1CCN(C)CC1)c1ccccc1 (stereo unspecified) | -2 | 0 | 3 | -4 | 53* | -3
COc1cc2c(C#N)c(N3CCOCC3)nc(N)c2c(N)n1 | -1 | -31 | 21 | 5 | 0 | -399
C[C@H](CO)N1C[C@H](C)[C@@H](CN(C)Cc2ccncc2)OCCCC[C@H](C)Oc2ccc(NC(=O)CCCN(C)C)cc2C1=O | nt | 0 | nt | nt | -12 | 18
COc1cccc(Nc2n[nH]c(=S)s2)c1 | 0 | 1 | 4 | 7 | 1 | 18
CCOC(=O)N1CCN(C(=O)Nc2ccc3nc(C)c(C)nc3c2)CC1 | -5 | 7 | 12 | -1 | 44* | -495
O=C(O)c1cccc(COc2ccccc2Cl)c1 | 98* | 1 | 5 | 99* | -5 | 5
CN1CCC/C1=C/C=C1\SC(=S)NC1=O | nt | 4 | nt | nt | 124 | 82*
O=C(C[C@H]1CC[C@@H]2[C@H](COC[C@H](O)CN2C(=O)c2cnccn2)O1)NCc1ccc(Cl)cc1 | nt | 0 | nt | nt | 15 | 27
CC(C(=O)Nc1ccc(F)c(F)c1)N1CCN(C)CC1 (stereo unspecified) | 4 | 0 | -4 | 13 | -5 | 18
O=[N+]([O-])c1ccc2oc(/C=C/c3ccc(O)cc3)nc2c1 | nt | 1 | nt | nt | 5 | -7
Cn1c(=NC(=O)COc2ccccc2)sc2ccccc21 | -6 | -2 | 0 | 7 | 26* | -4
Cc1ccc(NC(=O)C[n+]2ccn(C3=C([O-])c4ccccc4C3=O)c2)cc1 | 4 | 3 | 8 | -1 | -6 | 33
N#C/C(=C(/O)COc1ccc(Cl)cc1)c1nc2ccccc2s1 | 81* | 0 | 1 | 93* | 7 | 7
Cc1ccc(S(=O)(=O)N2CCN(C(=O)COC(=O)COc3ccc(Cl)cc3C)CC2)c(C)c1 | nt | 5 | nt | nt | -4 | 18
Cc1nnc2n1NC(c1ccc(Cl)cc1)C(C(=O)N1CCC(C)CC1)S2 (stereo unspecified) | 6 | 3 | 11 | -6 | 23* | 5
CC(C)C(=O)Nc1nc(-c2ccc([N+](=O)[O-])cc2)cs1 | -8 | 2 | -3 | -14 | 10 | 10
O=C(Nc1ccc(Nc2ccccc2)cc1)c1ccc(Cl)cc1 | -9 | 0 | 6 | -7 | -8 | 1
COc1cccc2c1nc(C)c1cc(C)oc12 | -11 | 0 | -22 | -19 | 14 | -13
COc1ccc(NC(=O)C2CCC(N3C(=O)C4C5C=CC(C5)C4C3=O)CC2)cc1 (stereo unspecified) | 2 | 3 | 2 | -7 | 6 | 20
Nc1[nH]c(=O)[nH]c(=O)c1N=Nc1cccc(Cl)c1 | 33 | 0 | 45 | 11 | -5 | 21
